Activity calls are given as the source filed them. The calls are words filed in the database; no cut-off is given here.
Columns and labels:
[1] = Cytotoxicity against human ARN-8 cells-derived from human A375 cells under dark condition measured after 24 hrs by MTT assay; format: functional, cell-based; settings: ARN-8 cell
Procedure, shortened: (§1)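 Cells grown in phenol red-free DMEM with 10 % FBS, penicillin/streptomycin, 37 °C, 5 % CO₂. Compound added 24 h after plating and incubated 4 h. Irradiated cells received 414 nm LED light at 20 mW/cm², 10 J/cm², then were incubated 20 h or 68 h more. Dark plates were run in parallel without irradiation. MTT was added for 4 h, formazan dissolved in 10 % SDS, absorbance read at 570 nm. EC50 ± SD.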

[2] = Selectivity ratio of EC50 for human ARN-8 cells-derived from human A375 cells under dark condition measured after 72 hrs by MTT assay to EC50 for human ARN-8 cells-derived from human A375 cells pretreated for 4 hrs followed by light irradiation of 10 J/cm2 at 414 nm measured after 68 hrs by MTT assay; format: functional, ARN-8 cell
Procedure, shortened: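 Ratio of dark EC50 to EC50 after 414 nm irradiation (10 J/cm²). MTT read-out; compound exposure 4 h before irradiation. Each dark value is paired with the matching post-irradiation incubation (20 h or 68 h).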

[3] = tested on: G-361; assay: Induction of ROS production in human G361 cells upto 4 uM pretreated for 4 hrs followed by light irradiation of 5 to 10 J/cm2 measured immediately in presence of N-acetylcysteine by CM-H2DCFA probe based analysis; format: functional, cell-based
Procedure, shortened: (§2)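 Cells loaded next day with 5 µM CM-H₂DCFDA for 30 min, then placed in prewarmed PBS with 5 mM glucose. Compound exposure 4 h, followed by 414 nm irradiation at 5 or 10 J/cm²; dark samples run in parallel. Fluorescence read immediately at 492/530 nm. NAC (5 mM) pretreatment for 10 min gave negative controls. RFU normalised to untreated dark control.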

[4] = tested on: ARN-8 cell; assay: Upregulation of Mcl-1 level in human ARN-8 cells-derived from human A375 cells upto 4 uM pretreated for 4 hrs followed by light irradiation of 10 J/cm2 at 414 nm measured after 20 hrs by Western blot analysis; format: functional, cell-based; settings: time 24.0 hrs
Procedure, shortened: (§3)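 Compound exposure 4 h, then 414 nm irradiation, then 20 h further incubation. Lysates made in RIPA buffer, separated by SDS-PAGE and blotted to nitrocellulose. Primary antibodies in TBS with 4 % BSA and 0.1 % Tween 20, incubated overnight. Peroxidase secondary antibody with chemiluminescent detection. GAPDH served as loading control.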

[5] = tested on: ARN-8 cell; assay: Downregulation of p53 level in human ARN-8 cells-derived from human A375 cells transfected with p53-responsive beta-galactosidase at higher concentration pretreated for 4 hrs followed by light irradiation of 10 J/cm2 at 414 nm measured after 20 hrs by fluorescence based assay; format: functional; settings: time 24.0 hrs
Procedure, shortened: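 ARN8 cells stably carrying the p53-responsive pRGΔfoslacZ reporter. Increasing compound concentrations for 4 h, then 414 nm irradiation at 2.5, 5, 7.5 or 10 J/cm², then 20 h further incubation. Cells lysed in 0.3 % Triton X-100. After 10 min, 4-methylumbelliferyl β-D-galactopyranoside added at a final 80 µM for 1 h. Fluorescence read at […].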

[6] = tested on: G-361; assay: Induction of DNA fragmentation in human G361 cells at 0.5 uM pretreated with compound followed by light irradiation of 10 J/cm2 at 414 nm by Comet assay; format: functional, cell-based
Procedure, shortened: (§4)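 G361 cells exposed at 0.5 µM and irradiated at indicated 414 nm doses. Cells trypsinized and embedded in 1 % LMP agarose on slides, lysed 1 h in buffer with 1 % Triton X. Cold electrophoresis solution for 40 min, then electrophoresis at 20 V, 350 mA for 20 min. Neutralised twice for 10 min, stained with SYBR Green 15 min. Percent DNA in comet head and tail scored.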

[7] = tested on: G-361; assay: Induction of ROS production in human G361 cells upto 4 uM treated for 4 hrs under dark condition by CM-H2DCFA probe based analysis; format: functional, cell-based; procedure, shortened: as §2
[8] = tested on: ARN-8 cell; assay: Induction of cell cycle arrest in human ARN-8 cells-derived from human A375 cells assessed as cell accumulation at G2/M phase at 0.5 to 1 uM pretreated for 4 hrs followed by light irradiation of upto 10 J/cm2 at 414 nm measured after 20 hrs by flow cytometry; format: functional, cell-based; settings: dose 0.5-1 µM, time 24.0 hrs
Procedure, shortened: (§5)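 Compound exposure 4 h (0.5 or 1 µM), then irradiation at increasing blue-light doses, then 20 h further incubation. Cells stained with propidium iodide; DNA content measured by flow cytometry with a 488 nm laser. Cell-cycle and subG1 distributions analysed.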

[9] = tested on: G-361; assay: Induction of cell cycle arrest in human G361 cells assessed as increase in cell population at sub-G1 phase at 0.5 to 1 uM pretreated for 4 hrs followed by light irradiation of upto 10 J/cm2 at 414 nm measured after 20 hrs by flow cytometry; format: functional, cell-based; settings: dose 0.5-1 µM, time 24.0 hrs; procedure, shortened: as §5
[10] = tested on: G-361; assay: Induction of DNA fragmentation in human G361 cells at 0.5 uM by Comet assay; format: functional, cell-based; procedure, shortened: as §4
[11] = tested on: ARN-8 cell; assay: Induction of ROS production in human ARN-8 cells-derived from human A375 cells upto 4 uM pretreated for 4 hrs followed by light irradiation of 5 to 10 J/cm2 measured immediately in presence of N-acetylcysteine by CM-H2DCFA probe based analysis; format: functional; procedure, shortened: as §2
[12] = tested on: ARN-8 cell; assay: Induction of apoptosis in human ARN-8 cells-derived from human A375 cells assessed as increase in cleaved BAX level upto 4 uM pretreated for 4 hrs followed by light irradiation of 10 J/cm2 at 414 nm measured after 20 hrs by Western blot analysis; format: functional, cell-based; settings: time 24.0 hrs; procedure, shortened: as §3
[13] = tested on: ARN-8 cell; assay: Induction of apoptosis in human ARN-8 cells-derived from human A375 cells assessed as decrease in Bcl-2 level upto 4 uM pretreated for 4 hrs followed by light irradiation of 10 J/cm2 at 414 nm measured after 20 hrs by Western blot analysis; format: functional, cell-based; settings: time 24.0 hrs; procedure, shortened: as §3
[14] = Cytotoxicity against human ARN-8 cells-derived from human A375 cells under dark condition measured after 72 hrs by MTT assay; format: functional, cell-based; settings: ARN-8 cell; procedure, shortened: as §1
[15] = tested on: G-361; assay: Induction of apoptosis in human G361 cells assessed as increase in cleaved BAX level upto 4 uM pretreated for 4 hrs followed by light irradiation of 10 J/cm2 at 414 nm measured after 20 hrs by Western blot analysis; format: functional, cell-based; settings: time 24.0 hrs; procedure, shortened: as §3
[16] = tested on: ARN-8 cell; assay: Induction of ROS production in human ARN-8 cells-derived from human A375 cells upto 4 uM treated for 4 hrs under dark condition by CM-H2DCFA probe based analysis; format: functional; procedure, shortened: as §2
[17] = tested on: G-361; assay: Induction of apoptosis in human G361 cells assessed as increase in cleaved PARP-1 level upto 4 uM pretreated for 4 hrs followed by light irradiation of 10 J/cm2 at 414 nm measured after 20 hrs by Western blot analysis; format: functional, cell-based; settings: time 24.0 hrs; procedure, shortened: as §3
[18] = tested on: G-361; assay: Induction of apoptosis in human G361 cells assessed as increase in cleaved pro-caspase-9 level upto 4 uM pretreated for 4 hrs followed by light irradiation of 10 J/cm2 at 414 nm measured after 20 hrs by Western blot analysis; format: functional, cell-based; settings: time 24.0 hrs; procedure, shortened: as §3
[19] = tested on: G-361; assay: Induction of ROS production in human G361 cells pretreated for 4 hrs followed by light irradiation of 5 to 10 J/cm2 measured immediately by CM-H2DCFA probe based analysis; format: functional, cell-based; settings: dose <= 4.0 µM; procedure, shortened: as §2
[20] = Cytotoxicity against human BJ cells under dark condition measured after 72 hrs by MTT assay; format: toxicity, cell-based; procedure, shortened: as §1

COc1ccc(/C=C/C2=Nc3ccc4ccccc4c3C2(C)C)cc1[N+](=O)[O-]
EC50 [1]: 9.2 µM
Ratio EC50 [2]: >28
Activity [3]: inactive
Activity [4]: Active
Activity [5]: Active
Activity [6]: Active
Activity [7]: inactive
Activity [8]: Active
Activity [9]: Active
Activity [10]: inactive
Activity [11]: inactive
Activity [12]: Active
Activity [13]: Active
EC50 [14]: 7.3 µM
Activity [15]: Active
Activity [16]: inactive
Activity [17]: Active
Activity [18]: Active
Activity [19]: Dose-Dependent Effect
EC50 at 72 h [20]: 8.3 µM

Source: ChEMBL document CHEMBL6071149, “Synthesis and photo-induced anticancer activity of new 2-phenylethenyl-1H-benzo[e]indole dyes” (Eur J Med Chem, 2024)
